Measurements reported in ChEMBL document CHEMBL1142378, “Characterization and crystal structure of Escherichia coli KDPGal aldolase” (Bioorg Med Chem, 2008).

T1: KHG/KDPG aldolase (Escherichia coli (strain K12)), P0A955 [T161A]
T1 sequence (whole entry): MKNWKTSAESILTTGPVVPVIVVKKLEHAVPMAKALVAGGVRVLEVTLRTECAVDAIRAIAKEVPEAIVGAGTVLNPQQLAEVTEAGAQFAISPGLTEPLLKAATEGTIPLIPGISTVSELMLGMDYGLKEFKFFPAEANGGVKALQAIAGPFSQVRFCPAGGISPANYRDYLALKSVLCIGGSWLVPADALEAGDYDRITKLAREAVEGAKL

T2: 2-dehydro-3-deoxy-6-phosphogalactonate aldolase (Escherichia coli (strain K12)), Q6BF16 [V154T]
T2 sequence (whole entry): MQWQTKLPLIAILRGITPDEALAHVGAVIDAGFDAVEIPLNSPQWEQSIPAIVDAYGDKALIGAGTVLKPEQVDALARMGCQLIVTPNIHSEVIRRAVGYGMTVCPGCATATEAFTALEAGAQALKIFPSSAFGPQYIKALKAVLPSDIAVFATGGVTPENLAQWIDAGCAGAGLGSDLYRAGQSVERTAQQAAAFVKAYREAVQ

T3: 2-dehydro-3-deoxy-6-phosphogalactonate aldolase (Escherichia coli (strain K12)), Q6BF16 [V154A]
T3 sequence (whole entry): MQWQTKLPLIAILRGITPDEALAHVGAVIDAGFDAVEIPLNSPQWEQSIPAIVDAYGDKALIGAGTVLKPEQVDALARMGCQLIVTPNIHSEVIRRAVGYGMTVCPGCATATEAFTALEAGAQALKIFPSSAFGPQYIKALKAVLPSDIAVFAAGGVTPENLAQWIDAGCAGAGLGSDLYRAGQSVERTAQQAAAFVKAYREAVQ

T4: KHG/KDPG aldolase (Escherichia coli (strain K12)), P0A955 [T161V]
T4 sequence (whole entry): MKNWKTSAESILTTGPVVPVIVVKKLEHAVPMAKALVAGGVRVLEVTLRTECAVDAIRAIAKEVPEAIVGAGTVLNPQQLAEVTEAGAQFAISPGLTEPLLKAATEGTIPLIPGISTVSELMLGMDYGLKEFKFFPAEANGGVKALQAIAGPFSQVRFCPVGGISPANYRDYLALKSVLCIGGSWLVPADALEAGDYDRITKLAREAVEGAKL


Columns and labels:
Escherichia coli [1] = assay: Ratio of kcat to Km for Escherichia coli KDPGal aldolase
Method in brief: (§1)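 The enzyme started a coupled L-lactate dehydrogenase assay in 20 mM HEPES pH 7.0 with 0.42 mM NADH, KDPGal at 0.2×–5× KM and 105 U LDH. The A340 decrease was followed for 5 min. Initial slopes were fitted to Michaelis–Menten.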

[2] = tested on: T1, KHG/KDPG aldolase (Escherichia coli (strain K12)), P0A955 [T161A]; assay: Ratio of kcat to Km of Escherichia coli KDPG aldolase T161A mutant
Method in brief: (§2)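 KDPG aldolase T161A or T161V mutants were expressed from the pET plasmid in DF71 (eda–) cells, induced with 1 mM IPTG at 25 °C for 16 h, and purified on nickel resin. Assays used 20 mM HEPES pH 7.0, 0.42 mM NADH, KDPG at 0.2×–5× KM and 105 U rabbit-muscle L-lactate dehydrogenase, started with enzyme. A340 was monitored for 5 min, and initial velocities were fitted to Michaelis–Menten.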

Escherichia coli [3] = assay: Ratio of kcat to Km of Escherichia coli KDPG aldolase
Method in brief: (§3)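 Wild-type KDPG aldolase activity toward KDPG (0.2×–5× KM) was read through a coupled L-lactate dehydrogenase system: 20 mM HEPES pH 7.0, 0.42 mM NADH, 105 U LDH. Aldolase was added to start the reaction, NADH loss was followed at 340 nm for 5 min, and Michaelis–Menten fits gave the parameters.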

[4] = tested on: T2, 2-dehydro-3-deoxy-6-phosphogalactonate aldolase (Escherichia coli (strain K12)), Q6BF16 [V154T]; assay: Ratio of kcat to Km for Escherichia coli KDPGal aldolase V154T mutant
Method in brief: (§4)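 V154A or V154T KDPGal aldolase was made by Quikchange and expressed in DF71 (eda–) cells, with 1 mM IPTG induction at 25 °C for 16 h. It was nickel-affinity purified. Retro-aldol cleavage of KDPGal (0.2×–5× KM) was coupled to L-lactate dehydrogenase (105 U) in 20 mM HEPES pH 7.0 with 0.42 mM NADH. Aldolase was added last, and A340 loss was read over 5 min. Kinetic constants came from Michaelis–Menten fits of initial rates.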

Escherichia coli [5] = assay: Activity of Escherichia coli KDPG aldolase; method in brief: as §3
[6] = tested on: T3, 2-dehydro-3-deoxy-6-phosphogalactonate aldolase (Escherichia coli (strain K12)), Q6BF16 [V154A]; assay: Ratio of kcat to Km for Escherichia coli KDPGal aldolase V154A mutant; method in brief: as §4
Escherichia coli [7] = assay: Activity of Escherichia coli KDPGal aldolase; method in brief: as §1
[8] = tested on: T4, KHG/KDPG aldolase (Escherichia coli (strain K12)), P0A955 [T161V]; assay: Ratio of kcat to Km of Escherichia coli KDPG aldolase T161V mutant; method in brief: as §2
[9] = substrate: O=C(O)C(=O)C[C@H](O)[C@H](O)COP(=O)(O)O; assay: (§5) Activity of Escherichia coli KDPGal aldolase V154T mutant; method in brief: as §4
[10] = substrate: O=C(O)C(=O)C[C@H](O)[C@@H](O)COP(=O)(O)O; assay: as §5; method in brief: as §4
[11] = substrate: O=C(O)C(=O)C[C@H](O)[C@H](O)COP(=O)(O)O; assay: (§6) Activity of Escherichia coli KDPGal aldolase V154A mutant; method in brief: as §4
[12] = substrate: O=C(O)C(=O)C[C@H](O)[C@@H](O)COP(=O)(O)O; assay: as §6; method in brief: as §4

Row | Molecule | Ratio (Escherichia coli [1]) [mM⁻¹ s⁻¹] | Ratio [2] [mM⁻¹ s⁻¹] | Ratio (Escherichia coli [3]) [mM⁻¹ s⁻¹] | Ratio [4] [mM⁻¹ s⁻¹] | Km (Escherichia coli [5]) [µM] | kcat (Escherichia coli [5]) [s⁻¹] | Ratio [6] [mM⁻¹ s⁻¹] | Km (Escherichia coli [7]) [µM] | kcat (Escherichia coli [7]) [s⁻¹] | Ratio [8] [mM⁻¹ s⁻¹] | Km [9] [µM] | kcat [9] [s⁻¹] | Km [10] [µM] | kcat [10] [s⁻¹] | Km [11] [µM] | kcat [11] [s⁻¹] | Km [12] [µM] | kcat [12] [s⁻¹]
1 | 2-dehydro-3-deoxy-6-phosphogalactonate aldolase (Escherichia coli (strain K12)), Q6BF16 V154T (protein) MQWQTKLPLIAILRGITPDEALAHVGAVIDAGFDAVEIPLNSPQWEQSIPAIVDAYGDKALIGAGTVLKPEQVDALARMGCQLIVTPNIHSEVIRRAVGYGMTVCPGCATATEAFTALEAGAQALKIFPSSAFGPQYIKALKAVLPSDIAVFATGGVTPENLAQWIDAGCAGAGLGSDLYRAGQSVERTAQQAAAFVKAYREAVQ | – | – | – | – | – | – | – | – | – | – | 90 | 0.01 | 300 | 0.2 | – | – | – | –
2 | 2-dehydro-3-deoxy-6-phosphogalactonate aldolase (Escherichia coli (strain K12)), Q6BF16 V154A (protein) MQWQTKLPLIAILRGITPDEALAHVGAVIDAGFDAVEIPLNSPQWEQSIPAIVDAYGDKALIGAGTVLKPEQVDALARMGCQLIVTPNIHSEVIRRAVGYGMTVCPGCATATEAFTALEAGAQALKIFPSSAFGPQYIKALKAVLPSDIAVFAAGGVTPENLAQWIDAGCAGAGLGSDLYRAGQSVERTAQQAAAFVKAYREAVQ | – | – | – | – | – | – | – | – | – | – | – | – | – | – | 300 | 0.007 | 400 | 0.5

Further lines, with some results ahead:

Row | Ratio (Escherichia coli [1]) [mM⁻¹ s⁻¹] | Ratio [2] [mM⁻¹ s⁻¹] | Ratio (Escherichia coli [3]) [mM⁻¹ s⁻¹] | Ratio [4] [mM⁻¹ s⁻¹] | Km (Escherichia coli [5]) [µM] | kcat (Escherichia coli [5]) [s⁻¹] | Ratio [6] [mM⁻¹ s⁻¹] | Km (Escherichia coli [7]) [µM] | kcat (Escherichia coli [7]) [s⁻¹] | Ratio [8] [mM⁻¹ s⁻¹] | Molecule | Km [9] [µM] | kcat [9] [s⁻¹] | Km [10] [µM] | kcat [10] [s⁻¹] | Km [11] [µM] | kcat [11] [s⁻¹] | Km [12] [µM] | kcat [12] [s⁻¹]
3 | 1.1 | 58 | 800 | 0.1 | 100 | 80 | 0.02 | 1300 | 1.4 | 0.07 | O=C(O)C(=O)C[C@H](O)[C@H](O)COP(=O)(O)O | – | – | – | – | – | – | – | –
4 | 19 | 5 | 2.8 | 0.7 | 600 | 1.7 | 1.3 | 200 | 3.8 | 0.1 | O=C(O)C(=O)C[C@H](O)[C@@H](O)COP(=O)(O)O | – | – | – | – | – | – | – | –
